These results are taken from ChEMBL document CHEMBL1125327, “Conformationally restricted deltorphin analogues” (J Med Chem, 1992).

The target of assay [1] is Mu-type opioid receptor (Cavia porcellus, UniProt P97266). The assay is described as follows: Inhibition of electrically evoked contractions in Guinea pig ileum. The class given is functional, tissue-based. In a few lines: (§1)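 Isolated guinea pig ileum or mouse vas deferens, electrically stimulated; agonist IC50 taken as inhibition of evoked contractions from log dose–response curves. A [Leu5]enkephalin standard curve was run on each preparation and test IC50 values normalised to it. Antagonist Ke derived from IC50 ratio with and without a fixed antagonist concentration.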
Chain of Mu-type opioid receptor (Cavia porcellus, UniProt P97266) (P97266 whole entry): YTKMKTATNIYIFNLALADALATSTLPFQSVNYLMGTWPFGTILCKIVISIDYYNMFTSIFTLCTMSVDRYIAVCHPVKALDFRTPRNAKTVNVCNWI

Assay [2] has as its target T1, Delta-type opioid receptor (Mus musculus, UniProt P32300). As to the kind of experiment: (§2) Inhibition of electrically evoked contractions in mouse vas deferens. In kind it is functional.
Assay [3] concerns the target T2, Delta-type opioid receptor (Rattus norvegicus, UniProt P33533). The assay is described as follows: Inhibition of [3H]- ]DSLET binding to delta receptor from rat brain membrane. The method in brief:
(§3)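 Displacement of 0.78 nM [3H]DSLET from rat brain membrane preparations, incubated 2 h at 0 °C. IC50 from log dose–displacement curves, converted to Ki via Cheng–Prusoff with a [3H]DSLET Kd of 2.6 nM.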

Assay [4] concerns the target T3, Mu-type opioid receptor (Rattus norvegicus, UniProt P33535). The assay is described as follows: Inhibition of [3H]- ]DAMGO binding to mu receptor from rat brain membrane. In a few lines: (§4)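 Displacement of 0.72 nM [3H]DAMGO from rat brain membranes; 2 h incubation at 0 °C. IC50 read from log dose–displacement curves; Ki calculated by Cheng–Prusoff equation using Kd 1.3 nM for [3H]DAMGO.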

In assay [5] the target is T2, Delta-type opioid receptor. The assay is described as follows: Inhibition of [3H]- ]DSLET binding to Opioid receptor delta 1 from rat brain membrane. In a few lines:
as §3

The target in assay [6] is T3, Mu-type opioid receptor. The assay is described as follows: (§5) Inhibition of [3H]- ]DAMGO binding to Opioid receptor mu 1 from rat brain membrane. The method in brief:
as §4

Assay [7] concerns the target T1, Delta-type opioid receptor. The assay is described as §2. In kind it is functional. In a few lines: as §1
This is another data set of the same source.

Assay [8] addresses T3, Mu-type opioid receptor. Described as §5. In a few lines:
as §4
This is another data set of the same source.

The target of assay [9] is T2, Delta-type opioid receptor. The assay is described as follows: Inhibition of [3H]- ]DSLET binding to opioid receptor delta from rat brain membrane. In a few lines:
as §3

Assay [10] addresses T3, Mu-type opioid receptor. As to the kind of experiment: Inhibition of [3H]- ]DAMGO binding to opioid receptor mu from rat brain membrane.

pIC50, pKi: −log10 of the molar value. Positions of bridges follow the written chain, without caps; N, C: chain ends. Non-standard residues stand in square brackets, D forms with d. Residues, ends and D or L forms follow the SMILES beside them. Tic = O=C(O)[C@@H]1Cc2ccccc2CN1; Aic = NC1(C(=O)O)Cc2ccccc2C1; Nle = CCCC[C@H](N)C(=O)O Where only a bound is given, the exact number is not on record here.

T3 sequence (P33535 whole entry): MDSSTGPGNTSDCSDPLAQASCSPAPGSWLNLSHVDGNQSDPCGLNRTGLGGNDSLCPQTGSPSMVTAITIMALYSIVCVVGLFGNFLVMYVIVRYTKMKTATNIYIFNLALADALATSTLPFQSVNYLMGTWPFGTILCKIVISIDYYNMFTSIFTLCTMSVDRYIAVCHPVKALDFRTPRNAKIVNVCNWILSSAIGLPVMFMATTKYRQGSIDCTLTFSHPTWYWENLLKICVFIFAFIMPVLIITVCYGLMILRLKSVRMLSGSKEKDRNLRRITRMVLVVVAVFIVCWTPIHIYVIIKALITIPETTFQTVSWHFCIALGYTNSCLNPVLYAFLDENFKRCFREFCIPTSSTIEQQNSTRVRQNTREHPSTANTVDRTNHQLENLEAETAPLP
T1 sequence (P32300 whole entry): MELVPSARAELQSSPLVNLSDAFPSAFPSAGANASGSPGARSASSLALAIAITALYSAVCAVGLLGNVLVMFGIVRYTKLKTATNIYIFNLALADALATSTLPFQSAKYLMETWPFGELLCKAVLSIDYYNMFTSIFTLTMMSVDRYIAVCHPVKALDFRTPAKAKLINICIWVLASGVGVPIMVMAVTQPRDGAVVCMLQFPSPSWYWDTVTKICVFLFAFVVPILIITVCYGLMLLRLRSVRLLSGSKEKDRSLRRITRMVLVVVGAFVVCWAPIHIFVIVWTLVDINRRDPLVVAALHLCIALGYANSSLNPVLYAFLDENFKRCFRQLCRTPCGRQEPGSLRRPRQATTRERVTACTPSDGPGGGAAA
T2 sequence (P33533 whole entry): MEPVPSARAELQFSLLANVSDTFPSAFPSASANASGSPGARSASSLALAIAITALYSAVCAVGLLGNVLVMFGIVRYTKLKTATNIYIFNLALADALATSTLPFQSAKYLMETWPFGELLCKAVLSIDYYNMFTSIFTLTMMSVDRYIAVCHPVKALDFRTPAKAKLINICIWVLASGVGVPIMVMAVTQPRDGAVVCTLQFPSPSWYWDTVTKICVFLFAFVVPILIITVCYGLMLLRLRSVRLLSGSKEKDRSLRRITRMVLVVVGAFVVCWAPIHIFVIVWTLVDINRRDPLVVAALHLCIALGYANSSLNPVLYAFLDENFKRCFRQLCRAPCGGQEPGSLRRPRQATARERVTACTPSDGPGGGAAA

Take `CC(C)[C@@H]1NC(=O)[C@@H](NC(=O)[C@H](Cc2ccccc2)NC(=O)[C@@H](C)NC(=O)[C@@H](N)Cc2ccc(O)cc2)CC(=O)NCCC[C@@H](C(N)=O)NC(=O)[C@H](C(C)C)NC1=O`: the pIC50 in assay [1] is 6.60; in [2] it was 7.04. For the same molecule, the negative-log Ki (pKi) in assay [3] was 6.25; in [4] it was 6.47.
The like results for `CC(C)[C@H](NC(=O)[C@@H]1CCC(=O)NCCCC[C@@H](NC(=O)[C@@H](N)Cc2ccc(O)cc2)C(=O)N[C@@H](Cc2ccccc2)C(=O)N1)C(=O)N[C@H](C(=O)NCC(N)=O)C(C)C` were, in that order, 6.99, 9.33, 8.44 and 7.76.
In assay [1], `CC(C)[C@H](NC(=O)[C@H](CC(=O)O)NC(=O)[C@@H](Cc1ccccc1)NC(=O)[C@@H](C)NC(=O)[C@@H](N)Cc1ccc(O)cc1)C(=O)N[C@H](C(=O)NCC(N)=O)C(C)C` had a pIC50 of 4.92. Moreover, the figures for the negative logarithm of the Ki (pKi) in [5] and in assay [6] were 7.17 and 5.06, respectively.
As to `CC(C)[C@@H]1NC(=O)[C@H](CC(=O)O)NC(=O)[C@H](Cc2ccccc2)NC(=O)[C@H](NC(=O)[C@@H](N)Cc2ccc(O)cc2)CCCCNC(=O)CC[C@@H](C(N)=O)NC(=O)[C@H](C(C)C)NC1=O`, the pIC50 is 6.42 in assay [1] and 7.76 in assay [2]. Further, the pKi in [3] is 6.61; in assay [4], 6.05.
As for `CCCC[C@H](NC(=O)[C@H](CC(C)C)NC(=O)[C@H](Cc1cnc[nH]1)NC(=O)[C@H](Cc1ccccc1)NC(=O)[C@@H](CCCC)NC(=O)[C@@H](N)Cc1ccc(O)cc1)C(=O)N[C@@H](CC(=O)O)C(N)=O`, the pIC50 in [1] was 6.62; in assay [7] it was 9.15. In addition, the pKi in assay [3] is 9.18; in assay [4], 6.93.
Consider `CC(C)[C@@H]1NC(=O)[C@@H](NC(=O)[C@H](Cc2ccccc2)NC(=O)CNC(=O)[C@@H](N)Cc2ccc(O)cc2)CCC(=O)NCCCC[C@@H](C(N)=O)NC(=O)[C@H](C(C)C)NC1=O` (H-YGFEVVK-NH2; lactam 4-7), for which the negative logarithm of the IC50 (pIC50) was 5.41 in assay [1] and 6.04 in [2]. Also, the figures for the pKi in [3] and in [4] were 6.14 and 6.02, respectively.
Regarding `CC(C)[C@H](NC(=O)[C@H](CC(=O)O)NC(=O)[C@H](Cc1ccccc1)NC(=O)[C@@H]1Cc2ccccc2CN1C(=O)[C@@H](N)Cc1ccc(O)cc1)C(=O)N[C@H](C(=O)NCC(N)=O)C(C)C` (H-Y[Tic]FDVVG-NH2), the pIC50 in assay [1] was below 4.19; in assay [2], 7.64. The pKi was 8.19 in [5] and 5.03 in assay [6].
In the case of `CCCC[C@H](NC(=O)[C@H](CC(C)C)NC(=O)[C@H](Cc1ccccc1)NC(=O)[C@H](Cc1ccccc1)NC(=O)[C@@H]1Cc2ccccc2CN1C(=O)[C@@H](N)Cc1ccc(O)cc1)C(=O)N[C@@H](CC(=O)O)C(N)=O` (H-Y[Tic]FFL[Nle]D-NH2), the pIC50 in assay [1] and in assay [2] was below 5.00 in each case. For the same molecule, the pKi was 8.08 in [5] and 5.38 in assay [6].
On to `CC(C)[C@H](NC(=O)[C@H](CC(=O)O)NC(=O)C1(NC(=O)[C@@H](C)NC(=O)[C@@H](N)Cc2ccc(O)cc2)Cc2ccccc2C1)C(=O)N[C@H](C(=O)NCC(N)=O)C(C)C` (H-Y[dA][Aic]DVVG-NH2), for which the pIC50 is 6.54 in [1] and 10.10 in assay [2]. The negative logarithm of the Ki (pKi) in [5] is 8.30; in assay [6], 6.68.
As to `CC(C)[C@H](NC(=O)[C@H](CC(=O)O)NC(=O)[C@@H]1Cc2ccccc2CN1C(=O)[C@@H](C)NC(=O)[C@@H](N)Cc1ccc(O)cc1)C(=O)N[C@H](C(=O)NCC(N)=O)C(C)C` (H-Y[dA][Tic]DVVG-NH2), the pIC50 is 4.84 in assay [1] and 6.32 in [2]. The pKi is 5.30 in assay [8] and 4.82 in [6].
With `CC(C)[C@H](NC(=O)[C@H](CC(=O)O)NC(=O)C1(NC(=O)[C@@H](C)NC(=O)[C@@H](N)Cc2ccc(O)cc2)CCc2ccccc2C1)C(=O)N[C@H](C(=O)NCC(N)=O)C(C)C` (stereo in doubt; 2), the results for the pIC50 in assay [1] and in [2] were 5.74 and 9.94, respectively. For the same molecule, the pKi in assay [5] is 8.27; in assay [6] it was 6.17.
In the case of `CC(C)[C@H](NC(=O)[C@H](CC(=O)O)NC(=O)C1(NC(=O)[C@@H](C)NC(=O)[C@@H](N)Cc2ccc(O)cc2)CCc2ccccc2C1)C(=O)N[C@H](C(=O)NCC(N)=O)C(C)C` (stereo in doubt; 3), the pIC50 was 5.86 in assay [1] and 9.79 in assay [2]. Besides, the pKi in assay [9] is 8.19; in assay [10], 5.85.
Consider `CSCC[C@H](NC(=O)[C@H](CC(C)C)NC(=O)[C@H](Cc1cnc[nH]1)NC(=O)[C@H](Cc1ccccc1)NC(=O)[C@@H](CCSC)NC(=O)[C@@H](N)Cc1ccc(O)cc1)C(=O)N[C@@H](CC(=O)O)C(N)=O` (stereo in doubt; 7) [DELTORPHIN A], for which the pIC50 in [1] was 5.35; in [2], 7.01. The pKi in [3] was 6.54; in assay [4], 6.84.
For `CSCC[C@H](NC(=O)[C@H](CC(C)C)NC(=O)[C@H](Cc1cnc[nH]1)NC(=O)[C@H](Cc1ccccc1)NC(=O)[C@@H](CCSC)NC(=O)[C@@H](N)Cc1ccc(O)cc1)C(=O)N[C@@H](CC(=O)O)C(N)=O` (stereo in doubt; 12) [DELTORPHIN A], in that order: 6.55, 9.16, 8.67 and 6.38.
In assay [1], `CC(C)[C@H](NC(=O)[C@H](CC(=O)O)NC(=O)[C@H](Cc1ccccc1)NC(=O)[C@@H](C)NC(=O)[C@@H](N)Cc1ccc(O)cc1)C(=O)N[C@H](C(=O)NCC(N)=O)C(C)C` [DELTORPHIN C] gave a pIC50 of 6.07. Also, the pKi in assay [9] was 8.84; in assay [10], 6.58.
